The values below come from ChEMBL document CHEMBL1156623, “Novel 1,4-benzothiazine derivatives as large conductance Ca2+-activated potassium channel openers” (J Med Chem, 2008).

One may read the pIC50 as −log10 of the IC50, conventionally taken in molar units. The term Emax denotes the maximal effect, on the per cent scale that the assay sets.

Assay [1] addresses Calcium-activated potassium channel subunit alpha-1 (Rattus norvegicus, UniProt Q62976). Description: (§1) Activation of large-conductance calcium-activated potassium channel-mediated vasorelaxation in endothelium-denuded normotensive Wistar rat thoracic aorta assessed as potassium chloride-induced contractile tension. The gist of the method: (§2)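 Male Wistar rats (250-350 g); thoracic aortic rings, endothelium removed (confirmed by ACh 10 µM lack of relaxation), in Tyrode at 37 °C gassed 95% O2/5% CO2, isometric tension, 60 min equilibration. After stable KCl 20 mM contraction, 3-fold increasing cumulative concentrations added, up to 10 µM. Efficacy as % of KCl tone; pIC50 from half-reduction; mean ± SE of 5-10 experiments.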

Assay [2] concerns the target Calcium-activated potassium channel subunit alpha-1 (Rattus norvegicus) (UniProt Q62976). Kind of assay: Activation of large-conductance calcium-activated potassium channel-mediated vasorelaxation in endothelium-denuded normotensive Wistar rat thoracic aorta assessed as potassium chloride-induced contractile tension relative to NS-1619. The format is tissue-based.
The target is the same in assay [3]. Described as §1. Further details: scale not given: the % may be the effect or the level left. The gist of the method:
as §2

Assay [4] shares this target. Kind of assay: Activation of large-conductance calcium-activated potassium channel-mediated vasorelaxation in endothelium-denuded normotensive Wistar rat thoracic aorta assessed as potassium chloride-induced contraction in presence of tetraethylammonium chloride. The format is tissue-based. The gist of the method: (§3)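 Male Wistar rats (250-350 g); endothelium-denuded thoracic aortic rings in Tyrode at 37 °C, gassed 95% O2/5% CO2, isometric tension. Denudation checked with ACh 10 µM on KCl 20 mM contraction. After KCl 20 mM contraction, IbTX 100 nM or TEA 10 mM added, then cumulative 3-fold increasing compound concentrations, max 10 µM; DMSO stock diluted in water. Efficacy as % of KCl tone; pIC50; mean ± SE, 5-10 experiments.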

Assay [5] shares this target. Description: Activation of large-conductance calcium-activated potassium channel-mediated vasorelaxation in endothelium-denuded normotensive Wistar rat thoracic aorta assessed as potassium chloride-induced contraction in presence of iberiotoxin. The gist of the method: as §3

pIC50: −log10 of the molar value. The source made the active and inactive calls. The rule behind the calls is not given here.

Sequence of Calcium-activated potassium channel subunit alpha-1 (Q62976 whole entry): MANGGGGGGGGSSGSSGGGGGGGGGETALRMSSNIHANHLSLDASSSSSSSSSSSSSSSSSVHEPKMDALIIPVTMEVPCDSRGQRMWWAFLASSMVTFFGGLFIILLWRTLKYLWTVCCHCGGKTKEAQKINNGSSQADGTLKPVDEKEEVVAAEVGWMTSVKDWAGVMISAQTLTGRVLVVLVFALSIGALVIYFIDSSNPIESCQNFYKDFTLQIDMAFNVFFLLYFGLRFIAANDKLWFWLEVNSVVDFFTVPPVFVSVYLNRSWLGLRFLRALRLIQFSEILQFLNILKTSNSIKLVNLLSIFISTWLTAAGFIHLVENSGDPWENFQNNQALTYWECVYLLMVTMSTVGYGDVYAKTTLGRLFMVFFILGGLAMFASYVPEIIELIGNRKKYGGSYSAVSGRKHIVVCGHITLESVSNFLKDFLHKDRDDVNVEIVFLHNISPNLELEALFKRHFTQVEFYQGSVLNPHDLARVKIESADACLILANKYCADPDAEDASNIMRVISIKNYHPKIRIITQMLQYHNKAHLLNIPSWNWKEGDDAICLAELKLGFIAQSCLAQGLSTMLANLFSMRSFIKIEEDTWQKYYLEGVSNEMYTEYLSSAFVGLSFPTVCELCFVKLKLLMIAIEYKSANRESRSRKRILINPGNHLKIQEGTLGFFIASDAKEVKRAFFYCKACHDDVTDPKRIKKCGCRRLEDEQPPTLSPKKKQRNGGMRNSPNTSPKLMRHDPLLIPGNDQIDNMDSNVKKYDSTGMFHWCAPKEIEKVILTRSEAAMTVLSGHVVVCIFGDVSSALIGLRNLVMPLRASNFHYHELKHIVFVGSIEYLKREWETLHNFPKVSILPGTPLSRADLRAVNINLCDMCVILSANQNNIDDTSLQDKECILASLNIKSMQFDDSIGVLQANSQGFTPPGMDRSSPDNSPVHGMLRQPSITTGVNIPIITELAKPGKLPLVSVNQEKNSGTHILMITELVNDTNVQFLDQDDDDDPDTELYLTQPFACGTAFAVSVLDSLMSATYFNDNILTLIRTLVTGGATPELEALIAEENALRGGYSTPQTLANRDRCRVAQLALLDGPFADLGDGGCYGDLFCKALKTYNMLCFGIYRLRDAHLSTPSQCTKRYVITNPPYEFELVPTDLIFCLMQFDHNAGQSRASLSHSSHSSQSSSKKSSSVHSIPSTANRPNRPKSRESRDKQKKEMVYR
Sequence of Calcium-activated potassium channel subunit alpha-1 (Rattus norvegicus) (Q62976 whole entry): as above

On to `COc1ccc(Br)cc1C1Sc2ccccc2NC1=O` (centres undefined), for which, in assay [1], the pIC50 was 4.80. Besides, the maximum response (Emax) in assay [2] was 100%.

Consider `COc1ccccc1C1CNc2cc(C(F)(F)F)ccc2S1` (centres undefined), for which, in assay [1], the pIC50 is 4.65. Moreover, the Emax in assay [2] is 100%.

For `COc1c(Br)cc(Br)cc1C1Sc2ccc(C(F)(F)F)cc2NC1=O` (centres undefined), in assay [1], the pIC50 was 4.30. Besides, the Emax in assay [2] turned out to be 75%.

Turning to `O=C1Nc2ccccc2SC1c1ccccc1` (centres undefined), the Activity in assay [3] was less than 50%. Also, in assay [2], the Emax worked out at 42%.

For the molecule `COc1ccc(Br)cc1[C@@H](O)[C@H]1Sc2ccc(C(F)(F)F)cc2NC1=O` (relative stereo), the pIC50 in assay [1] was 5.20. For the same molecule, the maximal effect (Emax) in assay [2] was 70%.

`COc1ccc(Br)cc1C1Sc2ccc(C(F)(F)F)cc2N(C)C1=O` (centres undefined): the negative logarithm of the IC50 (pIC50) in assay [1] was 6.21. Moreover, in assay [2], the maximal response (Emax) was found to be 67%. The result in assay [4] was inactive.

On to `O=C1Nc2cc(C(F)(F)F)ccc2SC1c1cc(Cl)ccc1O` (centres undefined), for which, in assay [3], the Activity is less than 50%.

Turning to `O=c1[nH]c2cc(C(F)(F)F)ccc2n1-c1cc(C(F)(F)F)ccc1O`, the pIC50 in assay [1] was 5.30.

In the case of `COc1ccc(Br)cc1C1C(=O)Nc2cc(C(F)(F)F)ccc2[S+]1[O-]` (centres undefined), the Activity in assay [3] was less than 50%. The Emax in assay [2] is 34%.

With `COc1ccc(Br)cc1C1Sc2ccc(C(F)(F)F)cc2NC1=O` (centres undefined), the result in assay [5] and in assay [4] was inactive. Moreover, in assay [1], the pIC50 is 7.40. For the same molecule, the Emax in assay [2] is 77%.

Turning to `COc1ccc(Br)cc1C1CNc2cc(C(F)(F)F)ccc2S1` (centres undefined), the Activity in assay [3] is less than 50%. In assay [2], the Emax was less than 25%.

For the molecule `O=C1Nc2cc(C(F)(F)F)ccc2SC1c1cc(Br)ccc1O` (centres undefined), in assay [3], the Activity was less than 50%. In addition, the maximum response (Emax) in assay [2] worked out at 44%.

Regarding `COc1ccc(Br)cc1C1Sc2ccc(C(F)(F)F)cc2NC1=S` (centres undefined), the Activity in assay [3] is less than 50%. Besides, the Emax in assay [2] was 26%.

Regarding `O=C1Nc2cc(C(F)(F)F)ccc2SC1c1ccccc1` (centres undefined), in assay [3], the Activity was less than 50%. The Emax in assay [2] amounted to 39%.
